Source: ChEMBL document CHEMBL1144992, “Unsymmetrical DNA cross-linking agents: combination of the CBI and PBD pharmacophores” (J Med Chem, 2003)

Tests used:
CHO-AA8 = test: In vitro cellular toxicity against chinese hamster AA8 cell line after 4 hr of compound exposure; type: functional, cell-based; conditions: Cricetulus griseus, CHO-AA8, 4 h
How it was run: (§1)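 Cells exposed to drug for 4 h, then stained with sulforhodamine B 3 days later. IC50 interpolated as the concentration reducing cell density to 50% of same-plate controls. Values are the mean of 2-6 experiments.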

EMT6 = test: In vitro cellular toxicity against murine mammary carcinoma EMT6 cell line after 4 hr of compound exposure; type: functional, cell-based; conditions: Mus musculus, EMT6, 4 h; how it was run: as §1
SK-OV-3 [1] = test: In vitro cellular toxicity against human ovarian carcinoma SKOV3 cell line after 4 hr of compound exposure; type: functional, cell-based; conditions: SK-OV-3, 4 h; how it was run: as §1
UV4 = test: In vitro cellular toxicity against chinese hamster UV4 cell line after 4 hr of compound exposure; type: functional, cell-based; conditions: Cricetulus griseus, UV4, 4 h; how it was run: as §1
[2] = system: Panel (Carcinoma cell lines); test: In vitro drug concentration required for 50% inhibition of 60 different human cancer cell lines compared to controls; type: functional
Nucleic Acid = test: Tested for its ability to cross-link linearized plasmid DNA pcDNA3 following 18 hr of exposure at 37 degree celsius; type: functional
How it was run: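 EcoRI-linearized pcDNA3 plasmid (5400 bp), 3'-end labelled with α-32P-dATP by Klenow. 50 ng DNA incubated with drug (DMSO) in TE pH 7.5, 10 µL final volume, 18 h at 37 °C. Denatured with NaOH strand-separation buffer for 5-10 min, then run on 0.8% agarose gel. Double-stranded fraction quantified by phosphorimaging. At least five concentrations tested, 2-4 assays. C50 taken from a 3-parameter logistic fit capped at 100%.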

[3] = Ratio of LC50 values between the least sensitive and most sensitive human cancer cell lines; type: functional
How it was run: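 NCI 60-cell-line panel covering nine tissue types. LC50 is concentration producing 50% reduction in cells. Value is ratio of LC50 for least sensitive versus most sensitive line.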

COLO 205 = test: In vitro cytotoxicity against human tumor COLO 205 cell line was measured as concentration to reduce [3H]thymidine uptake to 50% of that of the controls; type: functional, cell-based; conditions: COLO 205, 5 days
How it was run: (§2)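 Cell suspensions exposed to drug continuously for 5 days. [3H]thymidine (0.25 µCi/mL, 0.1 µM) plus 5-fluoro-2'-deoxyuridine (0.1 µM) added 4 h before termination. Pronase 2 mg/mL in 4 mM Na4EDTA released adherent cells before aspiration and filtration. IC50 interpolated against same-plate controls. Mean of 2-3 experiments, some single determinations.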

HT-29 = test: In vitro cytotoxicity against human tumor HT-29 cell line was measured as concentration to reduce [3H]thymidine uptake to 50% of that of the controls; type: functional, cell-based; conditions: HT-29, 5 days; how it was run: as §2
Mus musculus [4] = test: In vivo maximum tolerated dose for single intraperitoneal injection in non tumor-bearing C3H/HeN mice; type: functional
How it was run: (§3)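 Female non-tumour-bearing C3H/HeN mice received a single ip or iv injection in 100% DMSO at 0.001 mL/g. Doses stepped in 1.33-fold increments on a fixed scale, with 60-day observation. MTD defined as highest dose giving no deaths in a group of 6 and ≤15% mean body weight loss on day 4. Ratio is iv MTD over ip MTD.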

Mus musculus [5] = test: In vivo maximum tolerated dose for single intravenous injection in non-tumor-bearing C3H/HeN mice; type: functional; how it was run: as §3
Mus musculus [6] = test: Average time for WiDr tumor xenograft to reach a diameter of 17 mm following single intravenous injection at day 0 where tumor diameter was 8 mm in mice; type: functional
How it was run: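 Subcutaneous flank implant of WiDr cells (10^7 cells/mouse) in female CD-1 nude mice. Randomised at mean tumour diameter 8 mm (5-11 mice/group). Single iv dose at predetermined MTD, formulated in 100% DMSO at 0.001 mL/g, on day 0. Calipers used until mean diameter reached 17 mm, then culled. Values are average days to end point; ANOVA with Dunnett's test.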

SiHa = test: In vitro cytotoxicity against human tumor SiHa cell line was measured as concentration to reduce [3H]thymidine uptake to 50% of that of the controls; type: functional, cell-based; how it was run: as §2
SK-OV-3 [7] = test: In vitro cytotoxicity against human tumor SKOV3 cell line was measured as concentration to reduce [3H]thymidine uptake to 50% of that of the controls; type: functional, cell-based; conditions: SK-OV-3, 5 days; how it was run: as §2
WiDr = test: In vitro cytotoxicity against human tumor WiDr cell line was measured as concentration to reduce [3H]thymidine uptake to 50% of that of the controls; type: functional, cell-based; how it was run: as §2
[8] = Ratio of maximum tolerated dose of intravenous to intraperitoneal injection in mice; type: functional; how it was run: as §3

SMILES | IC50 (CHO-AA8) | IC50 (EMT6) | IC50 (SK-OV-3 [1]) | IC50 (UV4) | GI50 [2] | C50 (Nucleic Acid) | Ratio [3] | IC50 (COLO 205) | IC50 (HT-29) | MTD (Mus musculus [4]) | MTD (Mus musculus [5]) | Time (Mus musculus [6]) | IC50 (SiHa) | IC50 (SK-OV-3 [7]) | IC50 (WiDr) | MTD ratio [8]
COc1cc2c(cc1OCCCCCC(=O)N1CC(C)c3c1cc(O)c1ccccc31)N=C[C@@H]1CCCN1C2=O (stereo partly drawn) | 4500 nM | 840 nM | 2100 nM | 2500 nM |  |  |  |  |  |  |  |  |  |  |  | 
COc1cc2c(cc1OCCC(=O)N1C[C@@H](CCl)c3c1cc(O)c1ccccc31)N=C[C@@H]1CCCN1C2=O | 240 nM | 51 nM | 200 nM | 160 nM | 500 nM | 5 µM | 50 |  |  |  |  |  |  |  |  | 
COc1cc2c(cc1OCCCCC(=O)N1C[C@@H](CCl)c3c1cc(O)c1ccccc31)N=C[C@@H]1CCCN1C2=O | 11 nM | 3.1 nM | 11 nM | 5.9 nM | 79 nM | 0.56 µM | 160 |  |  |  |  |  |  |  |  | 
COc1cc2c(cc1OCCCCCC(=O)N1C[C@H](CCl)c3c1cc(O)c1ccccc31)N=CC1CCCN1C2=O (single isomer, unassigned) | 4.2 nM | 0.56 nM | 3 nM | 1.5 nM | 18 nM | 0.13 µM | 2400 | 0.18 nM | 0.25 nM | 0.75 µM/kg | 13.3 µM/kg | 24.4 days | 0.2 nM | 0.2 nM | 0.28 nM | 17.7
COc1cc2c(cc1OCCCC(=O)N1C[C@H](CCl)c3c1cc(O)c1ccccc31)N=CC1CCCN1C2=O (single isomer, unassigned) | 4 nM | 0.3 nM | 1.9 nM | 0.83 nM | 13 nM | 0.025 µM | 3200 |  |  |  |  |  |  |  |  | 
COc1cc2c(cc1OCC(=O)N1C[C@H](CCl)c3c1cc(O)c1ccccc31)N=CC1CCCN1C2=O (single isomer, unassigned) | 48 nM | 5 nM | 16 nM | 6.1 nM | 91 nM | 1.21 µM | 200 |  |  |  |  |  |  |  |  | 
CC(=O)N1C[C@@H](CCl)c2c1cc(O)c1ccccc21 | 210 nM | 280 nM | 360 nM | 59 nM |  |  |  |  |  |  |  |  |  |  |  | 
COc1cc2c(cc1OCCCCC(=O)N1C[C@H](CCl)c3c1cc(O)c1ccccc31)N=CC1CCCN1C2=O (single isomer, unassigned) | 40 nM | 12 nM | 35 nM | 14 nM | 130 nM | 1.05 µM | 190 |  |  |  |  |  |  |  |  | 
COc1cc2cc(C(=O)N3C[C@@H](CCl)c4c3cc(O)c3ccccc43)[nH]c2c(OC)c1OC | 0.21 nM | 0.13 nM | 0.29 nM | 0.09 nM |  |  |  |  |  |  |  |  |  |  |  | 
COc1cc2c(cc1OCCCCCC(=O)N1C[C@@H](CCl)c3c1cc(O)c1ccccc31)N=C[C@@H]1CCCN1C2=O | 0.054 nM | 0.0078 nM | 0.032 nM | 0.023 nM | < 10 nM | 0.022 µM | >10000 | 0.0035 nM | 0.0027 nM | 0.0178 µM/kg | 0.178 µM/kg | 40.8 days | 0.0028 nM | 0.0033 nM | 0.0039 nM | 10
COc1cc2c(cc1OCCCC(=O)N1C[C@@H](CCl)c3c1cc(O)c1ccccc31)N=C[C@@H]1CCCN1C2=O | 0.13 nM | 0.03 nM | 0.14 nM | 0.074 nM | < 10 nM | 0.017 µM | >10000 | 0.037 nM | 0.021 nM | 0.00316 µM/kg | 0.316 µM/kg | 26 days | 0.012 nM | 0.021 nM | 0.014 nM | 100
COc1cc2c(cc1OCCCOc1cc3c(cc1OC)C(=O)N1CCC[C@H]1C=N3)N=C[C@@H]1CCCN1C2=O [DSB-120] | 340 nM | 23 nM | 140 nM | 86 nM |  | 0.029 µM |  | 7 nM | 8.7 nM | 1 µM/kg | 4.21 µM/kg | 22.8 days | 7.3 nM | 6.3 nM | 10 nM | 4.21
COc1cc2c(cc1OCCC(=O)N1C[C@H](CCl)c3c1cc(O)c1ccccc31)N=CC1CCCN1C2=O (single isomer, unassigned) | 1600 nM | 300 nM | 960 nM | 860 nM | 3200 nM | 7.9 µM | 35 |  |  |  |  |  |  |  |  | 
COc1cc2c(cc1O)N=C[C@@H]1CCCN1C2=O | 2000 nM | 1100 nM | 1900 nM | 1500 nM |  |  |  |  |  |  |  |  |  |  |  | 
COc1cc2c(cc1OCCCCCC(=O)N1C[C@@H](CCl)c3c1cc(O)c1ccccc31)NC(=O)[C@@H]1CCCN1C2=O | 29 nM | 3.2 nM | 6.2 nM | 13 nM |  |  |  |  |  |  |  |  |  |  |  | 
CC(=O)N1C[C@H](CCl)c2c1cc(O)c1ccccc21 | 14000 nM | 12000 nM | 14000 nM | 1800 nM |  |  |  |  |  |  |  |  |  |  |  | 
